# According to ChEMBL document CHEMBL1148697, “Synthesis and evaluation of new arylbenzo[b]thiophene and diarylthiophene derivatives as inhibitors of the NorA multidrug transporter of Staphylococcus aureus” (2007):
# Columns and labels:
# Assay type in all cases: functional
# MCF7 [1] = assay: Cytotoxicity against MCF7 cells at 10 uM; conditions: Homo sapiens
# Summary of the method: (§1)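 Cytotoxicity tested in KB, MCF7 and MCF7R cells with compounds at 10⁻⁵ M.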
# KB [2] = assay: Cytotoxicity against KB cells at 10 uM; conditions: Homo sapiens; summary of the method: as §1
# MCF7R [3] = assay: Cytotoxicity against MCF7R cells at 10 uM; conditions: Homo sapiens; summary of the method: as §1
# Staphylococcus aureus [4] = assay: Increase in ciprofloxacine uptake in quinolone/macrolide-resistant Staphylococcus aureus […] at 20 mg/L after 10 mins
# Summary of the method: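 Cells grown in LB to OD660 0.7–0.8, washed twice and concentrated 20-fold in 100 mM phosphate pH 7.2 with 1 mM MgSO4 and 0.4% glucose. Preincubated 5 min at 37 °C, then ciprofloxacin 10 mg/L added. Samples spun through silicone oil, pellets lysed in glycine–HCl pH 3.0 at 100 °C for 10 min. Fluorescence (ex 242/em 487 nm) read against a lysate standard curve, as ng per 10⁹ CFU.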
# Staphylococcus aureus [5] = assay: Effect on ethidium bromide efflux in quinolone/macrolide-resistant Staphylococcus aureus NorA by measuring remaining initial ethidium concentration at 20 mg/L after 10 mins
# Summary of the method: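 S. aureus NorA 1199B grown in LB at 37 °C to A660 0.7–0.8, then loaded with EtBr (10 mg/L) plus CCCP (20 mg/L) for 10 min at 37 °C. Cells spun and resuspended in LB at 37 °C without EtBr, inhibitor added at resuspension. Fluorescence read continuously for 10 min and expressed as percentage of initial fluorescence. At least three experiments.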
# Bacillus subtilis = assay: Effect on ethium bromide efflux in Bacillus subtilis at 20 mg/L after 10 mins
# Summary of the method: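 B. subtilis ΔΔ (bmr::cat blt::erm) carried plasmid pBEV, which expresses NorA from a strong promoter. Cells were transferred into PBS pH 7.2 with 0.5% glucose at 37 °C. They were loaded with EtBr (10 mg/L) plus CCCP (20 mg/L) for 10 min at 37 °C, spun down and resuspended in LB without EtBr, adding the inhibitor at that point. Fluorescence was recorded continuously for 10 min and expressed as % of initial. Each experiment was done at least three times.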
# Staphylococcus aureus [6] = assay: Increase in ciprofloxacine uptake in quinolone/macrolide-susceptible Staphylococcus aureus 1199 at 20 mg/L after 10 mins
# Summary of the method: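 Silicone-oil uptake assay. Cells were grown in LB to OD660 0.7–0.8, washed, and concentrated 20-fold in 100 mM phosphate pH 7.2 with 1 mM MgSO₄ and 0.4% glucose. After 5 min at 37 °C, ciprofloxacin was added at 10 mg/L. Timed samples were spun through silicone oil and the pellets lysed in 0.1 M glycine–HCl pH 3.0 at 100 °C for 10 min. Lysate fluorescence (ex 242/em 487 nm) was read against a standard curve and reported as ng per 10⁹ CFU.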
# Staphylococcus aureus [7] = assay: Antibacterial activity against quinolone/macrolide-susceptible Staphylococcus aureus ATCC 25923
# Summary of the method: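 MIC by twofold serial dilution in Mueller–Hinton broth with 10⁶ CFU/mL inoculum. Read as the lowest concentration with no visible growth after 18 h at 37 °C. Run in triplicate.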
# Staphylococcus aureus [8] = assay: Antibacterial activity against quinolone/macrolide-susceptible Staphylococcus aureus ATCC 25923 assessed as growth
# Summary of the method: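 Single-concentration growth screen: compound added from DMSO solution to a final 100 mg/L in MH medium with 10⁶ CFU/mL bacteria. Incubated at 37 °C with growth read at 650 nm after 1, 2, 8 and 24 h. Ampicillin was the positive control and DMSO the negative control. Scored ++ for no growth, + for growth <10% of the negative control, – otherwise.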
# KB [9] = assay: Cytotoxicity against KB cells at 0.25 nM; conditions: Homo sapiens
# MCF7 [10] = assay: Cytotoxicity against MCF7 cells at 0.25 nM; conditions: Homo sapiens
# MCF7R [11] = assay: Cytotoxicity against MCF7R cells at 0.25 nM; conditions: Homo sapiens
SMILES,inhibition at 10 µM (MCF7 [1]) [%],inhibition at 10 µM (KB [2]) [%],inhibition at 10 µM (MCF7R [3]) [%],other results
COC(=O)/C(=C/c1c(-c2ccc(C#N)cc2)sc2ccccc12)NC(=O)c1ccccc1,0,24,,
O=Cc1c(-c2ccccc2)sc2ccccc12,51,42,37,Activity (Staphylococcus aureus [4]): 0.07 a.u.; Remaining ethidium fluorescence (% of initial) (Staphylococcus aureus [5]): 72%; Activity (Bacillus subtilis): 5%; Activity (Staphylococcus aureus [6]): 0.08 a.u.
O=Cc1c(-c2cccnc2)sc2ccccc12,3,18,0,Remaining ethidium fluorescence (% of initial) (Staphylococcus aureus [5]): 72%
N#Cc1c(-c2cccc(Cl)c2)sc2ccccc12,36,23,20,
FC(F)(F)COc1c(-c2cccnc2)sc2ccccc12,,,,MIC (Staphylococcus aureus [7]): 100 µg/mL
N#Cc1ccccc1-c1sc2ccccc2c1OCC(F)(F)F,49,56,39,
N#Cc1ccccc1-c1c(OCC(F)(F)F)sc2ccccc12,92,100,97,
O=Cc1c(-c2ccccc2)oc2ccccc12,47,67,37,Remaining ethidium fluorescence (% of initial) (Staphylococcus aureus [5]): 72%
N#Cc1ccccc1-c1sc2ccccc2c1C=O,38,51,33,
COc1ccsc1-c1ccccc1C#N,17,11,4,
O=Cc1ccsc1-c1ccccc1,16,33,0,
COc1cc(-c2cccnc2)sc1-c1cccnc1,,,,MIC (Staphylococcus aureus [7]): 100 µg/mL
COc1ccc(-c2sc3ccccc3c2C=O)cc1,62,89,80,
O=Cc1c(-c2ccc(C(F)(F)F)cc2)sc2ccccc12,73,88,59,
O=Cc1c(-c2ccc(Cl)cc2)sc2ccccc12,69,67,35,
COc1c(-c2cccnc2)sc2ccccc12,,,,MIC (Staphylococcus aureus [7]): 100 µg/mL
N#Cc1sc2ccccc2c1-c1cccnc1,18,37,22,
COc1cc(-c2cccc(C(F)(F)F)c2)sc1-c1cccnc1,0,7,0,
N#Cc1c(-c2ccc(Cl)cc2)sc2ccccc12,27,29,18,
COC(=O)C(Cc1c(-c2ccc(C#N)cc2)sc2ccccc12)NC(=O)c1ccccc1 (racemic),12,35,32,Activity (Staphylococcus aureus [8]): <10%
CC(=O)O[C@@]12CO[C@@H]1C[C@H](O)[C@@]1(C)C(=O)[C@H](O)C3=C(C)[C@@H](OC(=O)[C@H](O)[C@@H](NC(=O)OC(C)(C)C)c4ccccc4)C[C@@](O)([C@@H](OC(=O)c4ccccc4)[C@H]21)C3(C)C [DOCETAXEL],,,,inhibition at 0.00025 µM (KB [9]): 87%; inhibition at 0.00025 µM (MCF7 [10]): 31%; inhibition at 0.00025 µM (MCF7R [11]): 4%
COC(=O)[C@H]1[C@H]2C[C@@H]3c4[nH]c5cc(OC)ccc5c4CCN3C[C@H]2C[C@@H](OC(=O)c2cc(OC)c(OC)c(OC)c2)[C@@H]1OC [RESERPINE],,,,Remaining ethidium fluorescence (% of initial) (Staphylococcus aureus [5]): 72%
